Assay outcomes deposited in PubChem by The Scripps Research Institute Molecular Screening Center.
HTRA1 inh – HTRA1 (human) protease inhibition; Q92743; recombinant HTRA1, FP-rhodamine activity-based probe, fluorescence polarization; inhibition, % at 5.96 µM; hit rate 0.5% among 340,000; AID 504803; in the data active = inhibition above about 36%
SIAE primary – human SIAE inhibition, primary screen; SIAE FP-Rh probe binding, fluorescence polarization; AID 1053197; Q9HAT2; hit rate 0.69% among 370,000; inhibition, % at 9.66 µM;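 active = inhibition above a cutoff: mean of compounds within the control limits plus 3 SD of those, cut at about 17% in these data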
ABHD4 inh – inhibits mouse alpha/beta hydrolase domain 4. inhibition, % at 8.92 µM. purified mABHD4, FP-Rh probe fluorescence polarization. Q8VD66. hit rate 0.54% among 370,000;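 active = inhibition exceeding the mean over every tested compound plus 3 SD, cut at about 30% in these data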
Target sequence (Q8VD66 whole entry, looked up, the tested form may be a part): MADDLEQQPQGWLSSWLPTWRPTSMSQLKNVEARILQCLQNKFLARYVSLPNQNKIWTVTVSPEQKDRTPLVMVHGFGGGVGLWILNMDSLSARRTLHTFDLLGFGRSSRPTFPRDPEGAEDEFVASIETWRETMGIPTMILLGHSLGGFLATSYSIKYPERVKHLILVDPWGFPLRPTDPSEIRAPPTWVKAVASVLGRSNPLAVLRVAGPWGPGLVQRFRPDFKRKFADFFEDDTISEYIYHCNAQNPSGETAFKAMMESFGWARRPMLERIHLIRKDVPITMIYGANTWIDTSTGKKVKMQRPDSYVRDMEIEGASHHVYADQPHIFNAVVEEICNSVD
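Test system: mABHD4 protein | Buffer or medium: HEPES pH 7.0 buffer, 150 mM NaCl, 0.01% Pluronic F-127 | Probe or stimulus: FP-Rh fluorescent activity-based probe, added after compound pre-incubation | Timing: Pre-incubation 45 min, probe exposure 60 min, at 25 °C | Technique: Fluorescence polarization, excitation 525 nm, emission 598 nm, BODIPY TMR filters | Repeats: Single well per compound (singlicate)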
PRMT1 FP inh – blocks human protein arginine methyltransferase 1; hit rate 1.3% among 370,000; inhibition, % at 2.79 µM; recombinant PRMT1, activity-based probe fluorescence polarization; AID 652257;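 active = inhibition above about 21% made by adding two undisclosed values, limit read from the data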
Target sequence (Q99873 whole entry, looked up): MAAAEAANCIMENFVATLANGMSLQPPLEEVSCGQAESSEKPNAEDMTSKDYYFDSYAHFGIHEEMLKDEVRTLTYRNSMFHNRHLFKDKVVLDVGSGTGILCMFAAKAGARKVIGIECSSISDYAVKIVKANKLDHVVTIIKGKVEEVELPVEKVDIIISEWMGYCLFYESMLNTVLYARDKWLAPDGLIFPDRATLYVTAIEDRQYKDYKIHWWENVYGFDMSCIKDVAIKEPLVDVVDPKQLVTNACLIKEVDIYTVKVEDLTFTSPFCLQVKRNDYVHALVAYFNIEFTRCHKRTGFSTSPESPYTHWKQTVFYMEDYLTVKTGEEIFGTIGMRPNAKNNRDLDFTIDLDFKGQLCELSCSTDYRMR
TCR CD3 inh – human TCR-CD3 binding inhibition. TAMRA-labeled TCR probe fluorescence, biochemical. inhibition, % at 9.4 µM. hit rate 0.37% among 360,000. AID 651800; in the data active = inhibition above about 19%;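 note: recombinant mutant TCR 2C K166C tagged with TAMRA read by polarization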
PRMT1 confirm – confirmation of human PRMT1 inhibitors | inhibition, % at 2.79 µM | recombinant His-PRMT1, activity-based probe fluorescence polarization | hit rate 42% among 3,300 | shares compounds with PRMT1 FP inh | AID 687036;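 active = mean inhibition across replicates above the hit cutoff derived for the earlier primary screen, cut at about 22% in these data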
Each line names hits and unclear results; the compound was inactive in the other large screens (follow-up assays come after a bar, where shown). Only some compounds are listed: those with a hit (about 2.6% of all), similar ones and a draw of the others.

COc1cccc(C(=O)NN2c3ccccc3CCc3ccccc32)c1	none
O=C(NN=Cc1ccccc1C(=O)O)C(=O)NN=Cc1ccccc1C(=O)O	PRMT1 FP inh 103.9 | PRMT1 confirm inactive
O=C(c1ccccc1)N1CCN(C(=O)c2nn3c(C(F)(F)F)cc(-c4ccco4)nc3c2Br)CC1	PRMT1 FP inh 30 | PRMT1 confirm inactive
Oc1ccccc1C=Nn1c(-c2ccccc2F)n[nH]c1=S	none (no result: HTRA1 inh, TCR CD3 inh)
CC1=C(C(=O)O)N2C(=O)C(NC(=O)c3nn(C)cc3[N+](=O)[O-])C2SC1 (stereo not given)	PRMT1 FP inh 33.4 (no result: HTRA1 inh) | PRMT1 confirm 44.2
O=C(O)c1ccc(N/N=C/c2ccc(-c3cc(Cl)ccc3Cl)o2)cc1	none
O=Cc1ccc(Oc2ccc(F)cc2)nc1	none
COC(=O)C[C@H]1CC[C@H]2[C@H](COc3ccc(NC(=O)C4CCOCC4)cc3C(=O)N2C)O1	none (no result: HTRA1 inh, TCR CD3 inh)
NC(=O)CN1C(=O)/C(=c2\sc3nc(=O)c(Cc4ccccc4)nn3c2=O)c2ccccc21	PRMT1 FP inh 45.1 (no result: HTRA1 inh) | PRMT1 confirm 39.6
Cc1cc(C)nc(SCNC(=O)c2ccccc2)n1	PRMT1 FP inh 34 | PRMT1 confirm inactive
COc1cccc(/C=C2/CCC(CN(C)C)C2=O)c1 (stereo not given)	PRMT1 FP inh 41 | PRMT1 confirm 71
Cc1cc(N2CCN(CC(C)(C)O)C[C@@H]2C)ccc1N1CCN(CC(C)(C)O)[C@H](C)C1	none (no result: HTRA1 inh)
C[C@H](O)[C@@H]1CN2CCc3c([nH]c4cccc(-c5ccccc5)c34)[C@@H]2C[C@@H]1N(C)C(=O)c1ccco1	none (no result: HTRA1 inh, TCR CD3 inh)
COc1ccc(-c2nnc(SCC(=O)Nc3ccc(S(=O)(=O)Nc4nccs4)cc3)n2-c2ccc(OC)cc2)cc1	none (no result: HTRA1 inh, TCR CD3 inh)
CCOC(=O)Cn1cc(CN2C(C(=O)OC)CN(CCO)CCS2(=O)=O)nn1 (stereo not given)	none (no result: HTRA1 inh, TCR CD3 inh)
COc1cccc(Nc2n[nH]c(=S)s2)c1	PRMT1 FP inh 43 | PRMT1 confirm 36
COc1cccc(/C=N/NC(=O)C[n+]2ccccc2)c1O	none
CS(=O)c1ccccc1O (stereo not given)	none
COc1cccc(CNC(=O)c2ccc(S(=O)(=O)N3CCOCC3)cc2)c1	none
Cc1ccc(-c2cc(C(=O)NN=Cc3cccc(Oc4ccccc4)c3)[nH]n2)cc1C	none (no result: HTRA1 inh, TCR CD3 inh)
Cc1ccc(/C=C/C(=O)Nc2nn[nH]n2)o1	PRMT1 FP inh 35.5 | PRMT1 confirm 54.7
Cc1ccc(O)c(/C=N/NC(=O)Cc2ccc(Cl)cc2)c1	none
CCn1c2ccccc2c2cc(C=NNC(=O)c3ccoc3C)ccc21	none (no result: HTRA1 inh, TCR CD3 inh)
CCc1ccc(S(=O)(=O)Nc2ccc(O)c3ccccc23)cc1	none
CCCC/C=C1/[C@H](c2ccccc2)N(C)C2=N[C@@H](c3ccccc3)CC(=O)N21	none (no result: HTRA1 inh, TCR CD3 inh)
Nc1c(C(=O)N/N=C/c2cccnc2)oc2nc(-c3ccccc3)cc(-c3ccco3)c12	none (no result: HTRA1 inh)
COC(=O)c1ccc(N2C(=O)CC(SCC(=O)Nc3ccc(OC)cc3)C2=O)cc1 (stereo not given)	PRMT1 FP inh 53 | PRMT1 confirm 49
Cc1ccccc1CSCC1Nc2ccc(C(=O)NCCc3ccccc3)cc2NC1=O (stereo not given)	PRMT1 FP inh 49.2 | PRMT1 confirm 65.0
COc1ccc(OC)c(N=c2ssnc2Cl)c1	PRMT1 FP inh 74.9 | PRMT1 confirm 81.3
CCN(CC)C(=S)SSC(=S)N(CC)CC	PRMT1 FP inh 74.3 | PRMT1 confirm 79.8
COC(=O)c1ccc2c(=O)n(Cc3ccco3)c(SCC(=O)Nc3ccc(C)c(Cl)c3)nc2c1	none
O=C(CSC1=NCCS1)Nc1ccc(S(=O)(=O)N2CCCCCC2)cc1	PRMT1 FP inh 38.1 | PRMT1 confirm 51.5
CCC(Oc1ccccc1)C(=O)Nc1nc2ccccc2[nH]1 (stereo not given)	PRMT1 FP inh 26 | PRMT1 confirm inactive
Cc1cc(=O)[nH]c(SCC(=O)Nc2cccc(C)c2C)n1	none (no result: HTRA1 inh, TCR CD3 inh)
COC(=O)c1ccc2nc(-c3ccco3)c(Cc3cccc(F)c3)n2c1	PRMT1 FP inh 43.2 (no result: HTRA1 inh) | PRMT1 confirm 35.5
Cc1cccc(-c2cccc3c4c([nH]c23)[C@@H]2C[C@H](N(C)C(=O)Nc3ccccc3C)[C@H]([C@H](C)O)C(=O)N2CC4)c1	none (no result: HTRA1 inh, TCR CD3 inh)
CC(=O)NC(c1ccc(F)cc1)c1cccnc1 (stereo not given)	none
Cc1c(NS(=O)(=O)c2cc3c(cc2Br)CCN3C(=O)C2CC2)c(=O)n(-c2ccccc2)n1C	none (no result: HTRA1 inh, TCR CD3 inh)
O=C(O)/C=C/C(=O)Nc1ccccc1-c1ccccc1	PRMT1 FP inh 30 | PRMT1 confirm inactive
COc1cc(-n2c(C)nc3cc(C(=O)N4CCCC4)ccc32)cc(OC)c1OC	none (no result: HTRA1 inh, TCR CD3 inh)
O=C(O)CSC1CC(=O)N(c2ccc(Cl)c(Cl)c2)C1=O (stereo not given)	PRMT1 FP inh 48.2 | PRMT1 confirm 36.2
Cc1ccc(-c2cccc(NC(=O)C3C(C(=O)O)[C@@H]4C=C[C@H]3C4)c2)o1 (stereo not given in full)	PRMT1 FP inh 65 | PRMT1 confirm inactive
C=CCN(Cc1ccc2c(c1)OCO2)C(C#Cc1ccccc1)c1ccccc1C(F)(F)F (stereo not given)	none (no result: HTRA1 inh, TCR CD3 inh)
COc1ccccc1NC(=O)c1c(NC(=O)CCC(=O)O)sc2c1CCCCC2	PRMT1 FP inh 31.8 | PRMT1 confirm inactive
O=C(SCc1c(O)c2ccccc2oc1=O)c1ccccc1	none
COc1ccc(-c2csc(=Nc3ccccc3)n2CCO)cc1	PRMT1 FP inh 59 | PRMT1 confirm inactive
CCCCOCCCNC(=O)C[C@H]1C[C@@]2(C(=O)OC)C(=C[C@H](C(C)C)O[C@@H]2C2CC2)N(Cc2ccc(Cl)cc2Cl)C1=O	none (no result: HTRA1 inh, TCR CD3 inh)
COCCCNC(=S)N/N=C/c1ccc(OC)cc1	PRMT1 FP inh 29.2 (no result: HTRA1 inh) | PRMT1 confirm inactive
COc1ccc(C2=NS(=O)(=O)N(C)C(C(=O)Nc3ccc(F)cc3F)=C2)cc1	PRMT1 FP inh 85 | PRMT1 confirm inactive
CCOC(=O)CNC(=O)CSc1nc(Cc2cccs2)nc2ccccc12	PRMT1 FP inh 27.0 | PRMT1 confirm 22.3
O=C(CCl)c1cc2c3c(c1)CC(=O)N3CCC2	none
O=C(CSc1cn[nH]n1)Nc1cccc(C(=O)O)c1	PRMT1 FP inh 71.9 | PRMT1 confirm 89.8
CCOC(=O)c1cccc(NC(=O)CN(C)S(=O)(=O)c2ccc(Cl)s2)c1	none (no result: HTRA1 inh, TCR CD3 inh)
Cc1cccc(-c2cccc3c4c([nH]c23)[C@@H]2C[C@H](N(C)C(=O)c3cccc(Cl)c3)[C@H]([C@H](C)O)CN2CC4)c1	none (no result: HTRA1 inh, TCR CD3 inh)
COC(=O)c1cc(C(c2ccccc2O)C2CCC(C)(C)O2)n2ccccc12 (stereo not given)	none (no result: HTRA1 inh, TCR CD3 inh)
COc1ccc(Cl)cc1NC(=S)N(CCCN1CCOCC1)Cc1cn(C)c2ccccc12	PRMT1 FP inh 34 | PRMT1 confirm 37
